Assay results of several laboratories.
Target: Mitogen-activated protein kinase kinase kinase 9 (MAP3K9, Homo sapiens, UniProt P80192)

With `Cc1nn(CC(F)(F)F)cc1Nc1nccc(NCCc2cnc[nH]2)n1` the remaining activity was 77% (enzyme activity, inhibitor, radiometric; 1 µM).
For `CCS(=O)(=O)c1cc2cc(C[C@](O)(CC(C)(C)c3ccc(F)cc3C(N)=O)C(F)(F)F)[nH]c2cn1`, the remaining binding was 98% (cell-free assay, competition with immobilised ligand; 1 µM).
With `COc1cc(Nc2cnc(C#N)c(O[C@H](C)CN(C)C)n2)ncc1-c1cnn(C)c1` the remaining activity was 92% (enzyme activity, inhibitor, radiometric; 1 µM).
With `C#Cc1cccc(Nc2ncnc3cc(OCCOC)c(OCCOC)cc23)c1` the remaining signal was 111% (cell-free assay; 0.5 µM).
`c1ccc(CNc2nc(N3CCOc4ccccc43)nc3c2CCCC3)cc1` gave an inhibition of 3.8% (target engagement in cells, inhibitor, chemoproteomics; 20 mM).
For `COc1cc2ncnc(Nc3ccc(Oc4ccccc4)c(C)c3C)c2cc1OC`, the inhibition was 1% (enzyme activity, inhibitor; 1 µM).
For `O=C(O)c1cc(-c2ccc(C3CCNCC3)cc2)c2ccc(-c3ccc(C(F)(F)F)cc3)cc2c1`, the remaining binding was 100% (cell-free assay, competition with immobilised ligand; 1 µM).
The remaining signal of `O=C1Nc2ccc(Cl)cc2C1=Cc1cc(Cl)c(O)c(Cl)c1` is reported as 102% (cell-free assay; 0.5 µM).
`CNC(=O)c1cc(Oc2ccc(NC(=O)Nc3ccc(Cl)c(C(F)(F)F)c3)cc2)ccn1` has an inhibition of 23% (enzyme activity, inhibitor; 10 µM).
`Cc1c(C(=O)O)cc(-c2ccc(C3CCNCC3)cc2)c2ccc(-c3ccc(C(F)(F)F)cc3)cc12` gave a remaining binding of 92% (binding, competition with immobilised ligand; 1 µM).
`Cc1nn(CC(F)(F)F)cc1Nc1ncc(Br)c(NCc2ccc(S(N)(=O)=O)cc2)n1` gave a remaining activity of 80% (enzyme activity, inhibitor, radiometric; 1 µM).
With `CN(c1ccnc(CNc2nc(Nc3ccc4c(c3)CC(=O)N4)ncc2C(F)(F)F)n1)S(C)(=O)=O` the remaining binding was 41% (cell-free assay, competition with immobilised ligand; 1 µM).
For `NS(=O)(=O)c1ccc(CNc2nc(Nc3cccc(NC(=O)N4CCCC4)c3)ncc2C2CC2)cc1`, the remaining activity was 89% (enzyme activity, inhibitor, radiometric; 1 µM).
`Cc1ccc(Nc2nccc(N(C)c3ccc4c(C)n(C)nc4c3)n2)cc1S(N)(=O)=O` gave an inhibition of 88% (enzyme activity, inhibitor; 0.3 µM).
For `Cc1nn(CC(F)(F)F)cc1Nc1nccc(NCCCNC(=O)C2CCC2)n1`, the remaining activity was 85% (enzyme activity, inhibitor, radiometric; 1 µM).
With `Nc1ncnc2occ(-c3ccc(NC(=O)Nc4cc(C(F)(F)F)ccc4F)cc3)c12` the remaining signal was 2% (cell-free assay, inhibitor; 20 µM).
`c1cc(CN2CCOCC2)cc(Nc2ncc(C3CC3)c(NCCc3c[nH]cn3)n2)c1` has a remaining activity of 7% (enzyme activity, inhibitor, radiometric; 1 µM).
`CNC(=O)Nc1ccc2c(c1)[C@@]1(CC2)OC(=O)N(CC(=O)N(Cc2ccc(F)cc2)[C@@H](C)C(F)(F)F)C1=O` gave a remaining binding of 100% (cell-free assay, competition with immobilised ligand; 1 µM).
`O=C(NCCCNc1nc(Nc2cccc(CN3CCOCC3)c2)ncc1C1CC1)C1CCC1` has a remaining activity of 19% (enzyme activity, inhibitor, radiometric; 1 µM).
With `O=C(O)[C@H]1[C@H](Cn2nnc3ccccc3c2=O)CC[C@@H]1C(=O)c1ccc(OCCC2CCOCC2)cc1` the remaining binding was 81% (cell-free assay, competition with immobilised ligand; 1 µM).
